PAFAH2 inh = PAFAH2 (human) inhibition; recombinant PAFAH2, FP-rhodamine activity probe, fluorescence polarization; Q99487; inhibition, % at 3.39 µM; 0.99% of 340,000 active;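 active means inhibition above the mean over all tested compounds plus 3 SD, cut at about 30% in these data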;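 further: inhibitors block probe labeling of enzyme so polarization drops; 0% = enzyme with DMSO and 100% = wells lacking PAFAH2 protein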
ASAP1 GAP inh = inhibitors of human ASAP1 ArfGAP activity; Q9ULH1; ASAP1-stimulated ARF1 GTP hydrolysis, GDP FP detection; inhibition, % at 16.5 µM; 0.19% of 360,000 active; in the data active means inhibition above about 25%;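 further: 0% = vehicle with enzyme and substrate and 100% = no enzyme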
Target sequence (Q9ULH1 325-724 limits assumed): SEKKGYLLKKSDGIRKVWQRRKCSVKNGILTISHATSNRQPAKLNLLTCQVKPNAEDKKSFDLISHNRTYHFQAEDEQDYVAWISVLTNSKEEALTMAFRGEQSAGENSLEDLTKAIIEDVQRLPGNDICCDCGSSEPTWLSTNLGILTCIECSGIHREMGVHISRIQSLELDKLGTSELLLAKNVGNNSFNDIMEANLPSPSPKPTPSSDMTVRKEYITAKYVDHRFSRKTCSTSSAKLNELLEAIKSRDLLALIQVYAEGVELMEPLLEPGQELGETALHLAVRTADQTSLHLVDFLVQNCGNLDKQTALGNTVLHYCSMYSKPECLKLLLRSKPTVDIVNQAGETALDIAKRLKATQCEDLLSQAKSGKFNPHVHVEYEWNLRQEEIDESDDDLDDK
PAFAH1B2 inh = blocks human PAF acetylhydrolase 1b catalytic subunit 2; 1.2% of 340,000 active; P68402; inhibition, % at 3.39 µM; recombinant PAFAH1B2, FP-rhodamine activity probe, fluorescence polarization; AID 492953;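 active means inhibition above the mean of all tested compounds plus 3 SD, cut at about 24% in these data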;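 further: 0% = enzyme with DMSO and 100% = wells lacking PAFAH1B2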
Target sequence (P68402 whole entry, looked up): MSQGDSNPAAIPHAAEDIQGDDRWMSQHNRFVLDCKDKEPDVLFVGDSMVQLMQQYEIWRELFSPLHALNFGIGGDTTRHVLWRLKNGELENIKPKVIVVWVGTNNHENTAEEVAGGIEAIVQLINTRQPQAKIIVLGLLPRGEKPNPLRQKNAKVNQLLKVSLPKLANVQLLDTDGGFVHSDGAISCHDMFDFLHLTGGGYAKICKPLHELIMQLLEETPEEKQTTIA
PAFAH1B3 FP inh = blocks human PAF acetylhydrolase 1B catalytic subunit 3 | AID 492972 | recombinant PAFAH1B3, FP-rhodamine probe, fluorescence polarization | Q15102 | inhibition, % at 3.39 µM | 0.28% of 340,000 active;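 active means inhibition above the screen-wide average of all tested compounds plus 3 SD, cut at about 25% in these data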;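 further: 0% = enzyme with DMSO only and 100% = wells lacking PAFAH1B3 protein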
pPAFAH FP inh = pPAFAH (human) enzyme inhibition. Q13093. recombinant pPAFAH, FP-rhodamine probe fluorescence polarization. inhibition, % at 3.39 µM. 1.5% of 330,000 active;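 active means inhibition above the mean inhibition across the screen plus 3 SD, cut at about 25% in these data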;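 further: inhibitors block binding of the rhodamine activity-based probe so polarization drops; 0% = enzyme with DMSO and 100% = wells lacking pPAFAH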
ARFGAP1 inh = rat ARFGAP1 inhibition; Q62848; Arfgap1-stimulated ARF1 GTP hydrolysis, GDP FP detection; inhibition, % at 16.5 µM; 0.26% of 360,000 active; AID 651572;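 active means inhibition above a per-plate limit, mean inhibition of low control wells plus 3 SD, cut at about 25% in these data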;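 further: 0% = DMSO wells with enzyme and 100% = wells lacking Arfgap1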
Target sequence (Q62848 1-136 limits assumed): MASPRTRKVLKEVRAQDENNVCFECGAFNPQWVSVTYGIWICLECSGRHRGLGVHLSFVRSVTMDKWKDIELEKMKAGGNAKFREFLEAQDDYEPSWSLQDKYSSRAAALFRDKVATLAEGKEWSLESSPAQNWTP
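Repeats: one replicate per compound; assay system: rat Arfgap1 catalytic domain, aa 1-136; times: enzyme reaction 120 min at 25 °C after 20 min preincubation; detection: FP of antibody-bound GDP Alexa 633 tracer, ex 620/em 688 nm; benchmarks: high control wells lacking Arfgap1, low control full reaction with DMSO; reagent: human ARF1(Δ1-17)-GTP substrate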
PAFAH2 FP conf = confirmation of human PAFAH2 inhibitors; shares compounds with PAFAH2 inh; recombinant PAFAH2, FP-rhodamine activity probe, fluorescence polarization; inhibition, % at 3.39 µM; 65% of 2,300 active;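 active means mean inhibition over three repeats above a set limit taken from the earlier primary screen, cut at about 30% in these data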;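 further: inhibitor blocks binding of rhodamine activity probe so polarization falls; 0% = enzyme with DMSO and 100% = wells lacking PAFAH2 protein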
Numbers without * were called inactive. Sampled rows, rich in hits. Any-hit rate of the full collection: about 2.8%.

Results for O=C(O/N=C1\CCS(=O)(=O)c2sccc21)c1ccc(F)cc1 ?
PAFAH2 inh: 52.1*; ASAP1 GAP inh: -6.3; PAFAH1B2 inh: 2.9; PAFAH1B3 FP inh: -2.1; pPAFAH FP inh: 2.3; ARFGAP1 inh: 9.1; PAFAH2 FP conf: 55.3*

How did O=C(COC(=O)CC1CC2CCC1C2)Nc1ccc(Cl)c(S(=O)(=O)N2CCOCC2)c1 (centres undefined) do in these assays?
PAFAH2 inh: 69.4*; ASAP1 GAP inh: 5.0; PAFAH1B2 inh: 4.9; PAFAH1B3 FP inh: -3.3; pPAFAH FP inh: 9.0; ARFGAP1 inh: 4.5; PAFAH2 FP conf: 58.7*

What do the screens show for `COc1cccc(-c2cc(CNC(=O)[C@H]3O[C@@H](n4ccc(=O)[nH]c4=O)[C@H](O)[C@@H]3O)no2)c1`?
ASAP1 GAP inh: 5.6; ARFGAP1 inh: -5.5

How did CN(C(=O)c1ccccc1C(=O)OCC(=O)Nc1ccc(OC(F)F)cc1)c1ccccc1 do in these assays?
PAFAH2 inh: 64.6*; ASAP1 GAP inh: 7.2; PAFAH1B2 inh: -2.9; PAFAH1B3 FP inh: 3.5; pPAFAH FP inh: 15.1; ARFGAP1 inh: 8.9; PAFAH2 FP conf: 56.0*

How did CC[n+]1ccccc1/C=C/c1ccc(N(C)C)cc1 do in these assays?
PAFAH2 inh: -12.3; ASAP1 GAP inh: -4.2; PAFAH1B2 inh: -6.6; PAFAH1B3 FP inh: -18.9; ARFGAP1 inh: 2.5

What do the screens show for `CC(C)c1cccc(C(C)C)c1NC(=O)COC(=O)C1=COCCO1`?
PAFAH2 inh: 68.3*; ASAP1 GAP inh: -3.9; PAFAH1B2 inh: 6.3; PAFAH1B3 FP inh: 5.9; pPAFAH FP inh: -1.2; ARFGAP1 inh: 0.9; PAFAH2 FP conf: 56.9*

What do the screens show for `O=C(CCS(=O)(=O)c1ccccc1)NNC(=O)COc1ccc(F)cc1`?
PAFAH2 inh: 8.7; ASAP1 GAP inh: 2.4; PAFAH1B2 inh: 9.0; PAFAH1B3 FP inh: 7.9; pPAFAH FP inh: 0.8; ARFGAP1 inh: -2.6

Results for COc1ccc2oc(C(=O)OCC(=O)NC3CCCC3)c(C)c2c1 ?
PAFAH2 inh: 53.0*; ASAP1 GAP inh: -0.4; PAFAH1B2 inh: -2.3; PAFAH1B3 FP inh: 2.4; pPAFAH FP inh: 7.7; ARFGAP1 inh: 7.6; PAFAH2 FP conf: 40.1*

How did COc1cc(SC)ccc1C(=O)OCC(=O)NC1CCCC1 do in these assays?
PAFAH2 inh: 68.3*; ASAP1 GAP inh: -2.6; PAFAH1B2 inh: 11.2; PAFAH1B3 FP inh: 7.3; pPAFAH FP inh: 21.4; ARFGAP1 inh: -0.2; PAFAH2 FP conf: 57.4*

Results for CC(=O)Nc1ccc(NC(=O)CCC(=O)OCC(=O)c2ccc(F)cc2)cc1 ?
PAFAH2 inh: -1.8; ASAP1 GAP inh: 0.5; PAFAH1B2 inh: 1.7; PAFAH1B3 FP inh: 11.9; pPAFAH FP inh: 0.5; ARFGAP1 inh: -3.2

How did CC(=O)Nc1ccc(NC(=O)COC(=O)c2ccc(Cl)nc2)cc1 do in these assays?
PAFAH2 inh: 1.0; ASAP1 GAP inh: -0.4; PAFAH1B2 inh: -0.5; PAFAH1B3 FP inh: 6.8; ARFGAP1 inh: -1.6

Results for C=CCNC(=O)NC(=O)COC(=O)/C(C#N)=C/c1cc(C)n(CCC(C)C)c1C ?
PAFAH2 inh: 0.1; ASAP1 GAP inh: -0.8; PAFAH1B2 inh: -1.1; PAFAH1B3 FP inh: 10.6; pPAFAH FP inh: 0.9; ARFGAP1 inh: 9.8

How did Oc1c(C=NCc2ccccc2)sc2ccccc12 do in these assays?
PAFAH2 inh: 6.8; ASAP1 GAP inh: 7.7; PAFAH1B2 inh: 7.6; PAFAH1B3 FP inh: 1.4; pPAFAH FP inh: -3.0; ARFGAP1 inh: 4.9

How did Cc1cc(O)c2c(c1)C(=O)c1cccc(O)c1C2=O do in these assays?
ASAP1 GAP inh: -0.5; ARFGAP1 inh: 9.4

How did Cc1ccc(NS(=O)(=O)c2ccc(C(=O)N3CCN(S(=O)(=O)c4ccccc4)CC3)cc2)cc1 do in these assays?
PAFAH2 inh: 0.9; ASAP1 GAP inh: 13.5; PAFAH1B2 inh: 4.3; PAFAH1B3 FP inh: -1.6; pPAFAH FP inh: 19.3; ARFGAP1 inh: -2.6

What do the screens show for `O=C(COC(=O)c1ccc2c(c1)OCO2)NC1CCCCC1`?
PAFAH2 inh: 89.1*; ASAP1 GAP inh: -14.2; PAFAH1B2 inh: 6.4; PAFAH1B3 FP inh: 6.4; pPAFAH FP inh: 22.0; ARFGAP1 inh: -3.2; PAFAH2 FP conf: 81.9*

How did COc1cccc(C(=O)OCC(=O)NCCc2ccccc2)c1OC do in these assays?
PAFAH2 inh: 57.7*; ASAP1 GAP inh: -12.7; PAFAH1B2 inh: -1.0; PAFAH1B3 FP inh: 9.5; pPAFAH FP inh: 15.2; ARFGAP1 inh: -13.0; PAFAH2 FP conf: 44.0*

How did COc1ccccc1C(=O)OCC(=O)NC1CCCC1 do in these assays?
PAFAH2 inh: 37.6*; ASAP1 GAP inh: 1.5; PAFAH1B2 inh: 11.4; PAFAH1B3 FP inh: 6.3; pPAFAH FP inh: 4.8; ARFGAP1 inh: -10.6; PAFAH2 FP conf: 21.9

How did COc1ccc(NC(=O)c2cc(-c3cc(C)cc(F)c3)n[nH]2)cc1OC do in these assays?
ASAP1 GAP inh: -8.1; ARFGAP1 inh: 8.2

Results for CCCn1c(C)cc(/C=C(\C#N)C(=O)OCC(=O)Nc2cccc(OC)c2)c1C ?
PAFAH2 inh: 53.6*; ASAP1 GAP inh: 1.1; PAFAH1B2 inh: 0.0; PAFAH1B3 FP inh: -1.1; pPAFAH FP inh: -5.0; ARFGAP1 inh: 2.4; PAFAH2 FP conf: 59.5*

What do the screens show for `CSc1ccc(/C=C/C(=O)OCC(=O)NC2CC2)cc1`?
PAFAH2 inh: 56.7*; ASAP1 GAP inh: -7.8; PAFAH1B2 inh: 0.0; PAFAH1B3 FP inh: 0.9; pPAFAH FP inh: 2.6; ARFGAP1 inh: 9.2; PAFAH2 FP conf: 48.0*

How did Cc1cc(NC(=O)COC(=O)COc2ccc(Cl)c(C)c2)no1 do in these assays?
ASAP1 GAP inh: -12.1; ARFGAP1 inh: -0.6

What do the screens show for `O=C(Nc1cccc(C(F)(F)F)c1)C1Cc2c(-c3ccccc3)ccnc2O1` (centres undefined)?
ASAP1 GAP inh: 1.9; ARFGAP1 inh: 11.0

Results for COC(=O)c1ccc(CNC(=O)COC(=O)c2ccc(N(C)C)cc2)cc1 ?
PAFAH2 inh: 44.0*; ASAP1 GAP inh: -13.7; PAFAH1B2 inh: 7.8; PAFAH1B3 FP inh: 8.7; pPAFAH FP inh: 5.8; ARFGAP1 inh: -8.9; PAFAH2 FP conf: 39.9*

Results for O=C(COC(=O)c1ccc(F)c(S(=O)(=O)N2CCOCC2)c1)NCCc1ccc(F)cc1 ?
PAFAH2 inh: 30.1*; ASAP1 GAP inh: 2.4; PAFAH1B2 inh: -2.8; PAFAH1B3 FP inh: 1.3; pPAFAH FP inh: 4.7; ARFGAP1 inh: 4.7; PAFAH2 FP conf: 20.5

Results for CCOc1ncccc1C(=O)OCC(=O)Nc1ccc(Cl)cn1 ?
PAFAH2 inh: 46.2*; ASAP1 GAP inh: -10.9; PAFAH1B2 inh: 2.9; PAFAH1B3 FP inh: 5.7; pPAFAH FP inh: 24.0; ARFGAP1 inh: -2.8; PAFAH2 FP conf: 28.9
